Experimental data taken from the EternaBench riboswitch data.

Tested on: MS2 coat protein
Assay: apparent Kd, MS2 coat protein; higher = weaker binding; RNA-MaP array; FMN 200 µM where present
Summary of the method: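 Green signal from SNAP-549-labelled MS2 coat protein was normalised to red-channel RNA signal and to the median Fmax of control clusters. The protein was titrated from 0.7 or 1.5 nM, doubling to 3 µM, without and then with constant ligand, over designs transcribed by stalled E. coli RNA polymerase on Illumina sequencing-chip clusters, in 100 mM Tris-HCl pH 7.5, 80 mM KCl, 4 mM MgCl2, BSA, DTT, yeast tRNA and Tween-20. The apparent Kd is the median of filtered per-cluster binding-curve fits.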

[1] = designed as: ON switch for flavin mononucleotide, no ligand
[2] = ligand present: flavin mononucleotide, designed as: ON switch for flavin mononucleotide
[3] = designed as: OFF switch for flavin mononucleotide, no ligand
[4] = ligand present: flavin mononucleotide, designed as: OFF switch for flavin mononucleotide

Row | Sequence | apparent Kd [1] | apparent Kd [2] | apparent Kd [3] | apparent Kd [4]
1 | UUCGACGUCGUAGGAUAUGUAGGAUAUUCCUACAUGAGGAUCACCCAUGUUGACAUGGAAGAAGGACAGAAGGACGAUGUCCAU | 0.301 µM | 0.0064 µM |  | 
2 | AAAAUCUAUAGAGGAUAUCCAUACACUACAUACGGAGAAGGCUAACAAUCAUGAGGACAUGAGGAUCACCCAUGUUGUGACCAU | 0.0248 µM | 0.0172 µM |  | 
3 | CUCAAACAUGAGGAUCACCCAUGUGUUGUCAUGGGAGGAUAUCUAAGUUCAUUGUAUUCAGGAGAAGGCCUAUGUC | 0.31 µM | 0.0344 µM |  | 
4 | GUCAGCUCGUUAGGAUAUACAACACUGCUUCGGCAGUGUAUUAAGAUCACAUGAGGAUCACCCAUGUAGAAGGCACGAGCUGAU |  |  | 0.00816 µM | 0.0295 µM
5 | UUCUUUACACGAGGAUAUCAUACAUGAGGAUCACCCAUGUUACUUUGUCUGUUAUUAUGUAUUAUUGAGAAGGCGUUUUUCUUU |  |  | 0.0207 µM | 0.0179 µM
6 | UCAUUGAUUGUGAGGAUAUCGAUGUGAUGGUUUGUCGAGAAGGCACAUGAGGAUCACCCAUGUGGGUGUGGGCU |  |  | 0.864 µM | 0.242 µM
7 | CAUUGGUAAGGAUAUGAAUCGAUCUCAGAAAUGAGAUCGAUUCAGAAGGUACAUGAGGAUCACCCAUGUUGAUG |  |  | 0.0278 µM | 0.0729 µM
8 | AAAAAGGCAGGAUAUACAAAACAGGGAAACCUGAAAAGGAAACAUGAGGAUCACCCAUGUAGAAGGGCCAAGAA |  |  | 0.0249 µM | 0.0353 µM
9 | GUAUAUAUUACAUGAGGAUCACCCAUGUCAGAACGGGUAAUCAGAAGGUAUUAUUAGAGAAAGAGUAAGGAUAUGAUUAUAUAC | 0.622 µM | 0.181 µM |  | 
10 | UACUUGUCAGGAUAUCUUACAUUAACAUCGUAGUUACCGUUGGAGAAGGGACAUGAGGAUCACCCAUGUUUGGC |  |  | 0.032 µM | 0.0549 µM
11 | AUCAGCUCGUCAGGAUAUACGGCACUGCGUCAGCAGUGUGGUAAGAUCACAUGAGGAUCACCCAUGUAGAAGGGACGAGCUGAU |  |  | 0.00806 µM | 0.0846 µM
12 | UAGAAGUCAGGAUAUCCAUGGCGGCACUUGCGUGGUGGCGUGGAGAAGGGACAUGAGGAUCACCCAUGUAAAGA |  |  | 0.0544 µM | 0.042 µM
13 | ACUGUCCGAGAGAAGGGAACAUGAGGAUCACCCAUGUUACCUCACCCGGUGACGGAACUCCAAGUUCAGGAUAUCUCGAGCGGU |  |  | 0.00709 µM | 0.0126 µM
14 | UUGCCUCAGAACAUGAGGAUCACCCAUGUGCUGCGGGCAACGUAGGAUAUGAUGGUUCGAUACCAUCAGAAGGAUGAUGGUACC | 0.00542 µM | 0.00522 µM |  | 
15 | GGUGCCAUGUAGAAGGCAGAUCUGAUUCAGAUCUGAGGAUAUACAUGAGGAUCACCCAUGUAAAGGCUCCGCACGAGAGUGCAA |  |  | 0.0149 µM | 0.0417 µM
16 | CAAUAUAGCACAGGAUAUGUCUCGUUUACAUGAGGAUCACCCAUGUCCGAAACAGAAGGGUGACCCGAUAUAGGACGUUGGGUG | 0.121 µM | 0.0289 µM |  | 
17 | GUCAGCUCGUGAGGAUAUACAACACUGCUUCGACAGUGUAUUAAGAUCACAUGAGGAUCACCCAUGUAGAAGGCACGAGCUGAU |  |  | 0.0136 µM | 0.211 µM
18 | CGUUCAGAGAACGAUACGAAUGGACAUGAGGAUCACCCAUGUAGAAGGACAACGGAAUAAACGUUGUAGGAUAUACAUUUAGUG |  |  | 0.0537 µM | 0.134 µM
19 | UAUAUGUCAGGAUAUCGAUUGGAACGGAAUUCGGUUCUGGUUGAGAAGGGACAUGAGGAUCACCCAUGUUUUUC |  |  | 0.0362 µM | 0.222 µM
20 | GAUGAGGUAGGAUAUACGAGAAGAUAGGGUAGAUAGAUAACACAUGAGGAUCACCCAUGUAGAAGGACCAGUAG |  |  | 0.0345 µM | 0.0798 µM
21 | GGGUUGUGAGGAUAUUAGUUGUACGUCAAUAGACGUAUAGGUGAGAAGGCACAUGAGGAUCACCCAUGUUCCUG |  |  | 0.0238 µM | 0.0569 µM
22 | UCUUAUUGCAAGGAUAUGCAAAUUAUUUUUUAAGCAGAAGGUGCAACAUGAGGAUCACCCAUGUUUCCGGGAAA |  |  | 0.0194 µM | 0.111 µM
23 | AAAACACAUGAGGAUCACCCAUGUAUCUGGACCAUAGGAUAUCCGCGCCCACUAGGGUAUGGAGAAGGGUGAGCCC | 0.161 µM | 0.122 µM |  | 
24 | AAUAAUUAGUGAGGAUAUACAUAAUUUAUUACUGUAGAAGGCACAAACCUCAAGACAUGAGGAUCACCCAUGUGGUAUUUAAAU |  |  | 0.213 µM | 0.39 µM
25 | AAAUGCCUGUCGAUGCUCGACAUGAGGAUCACCCAUGUAUAGCAGGAUAUGCAGACCUGACUCGUGCAGAAGGGCUAUACCUAA |  |  | 0.0126 µM | 0.0643 µM
26 | CUGAGGAAGAGAGAGGAUAUCCAAAGGAAAACAUGAGGAUCACCCAUGUAAAAGGUAGGAAAUUGGGAGAAGGCUCAAGAGAGAG | 0.0436 µM | 0.0386 µM |  | 
27 | CCGAAACCUCAGAAGGACCACAUGAGGAUCACCCAUGUCAAGCAAAACGGUAGGAUAUGAGGGAAAAGUCGAUAUACCCGACAG | 0.00784 µM | 0.00393 µM |  | 
28 | GUUAAUUAGUGAGGAUAUACAUAAUUUAAUACUGUAGAAGGCACAAUCCUCAAGACAUGAGGAUCACCCAUGUGAUAAUAAGCU |  |  | 0.0349 µM | 0.174 µM

Row | Sequence | apparent Kd [1] | apparent Kd [2] | apparent Kd [3] | apparent Kd [4]
29 | CCGAAUGUCACAGGAUAUGGUCCGGGCUCGCGACCAGAAGGGUGAUCUCACAUGAGGAUCACCCAUGUGUAGGCGUUAGGCUAC | 0.0363 µM | 0.26 µM |  | 
30 | AGUAAGAUGCAGAAGGUGUCAGCGAGAGCUGUACAUGAGGAUCACCCAUGUUGUCGGUGACGACACAAGGAUAUGCAUCUUACA | 0.0247 µM | 0.00628 µM |  | 
31 | ACGUAUAGAGGAUAUACAGAAUAUUACAUGAGGAUCACCCAUGUUCUUCAAUGUAUAUUUGUAGAAGGCUAAUGAA |  |  | 0.0607 µM | 0.281 µM
32 | GUACUGUAGUGAGGAUAUACGAGAACGAUAGUUCGGCGAUCCAUAUAUACAUGAGGAUCACCCAUGUAGAAGGCACUUCAGUAC |  |  | 0.0093 µM | 0.108 µM
33 | UUAUAUAUUAGAGGAUAUGUGUUCAUGUUACAUGAGGAUCACCCAUGUUUAUGUUGAUUGAUCUUACAGAAGGCUAUACAAUGA |  |  | 0.0201 µM | 0.0199 µM
34 | CAGUGCUGUUGAGAGGAUAUGCGGUGAUGGACAUGAGGAUCACCCAUGUUAGCGACAGCGUUACGGCAGAAGGCUCUACCCACUG | 0.0494 µM | 0.0224 µM |  | 
35 | ACCACGUUAGCGAUAUGAUCGAGAGAUCAUGUCGCUAAUUUUAGAAGGACAUGAGGAUCACCCAUGUAGGAUAUGGGACGUGGA | 0.0147 µM | 0.00788 µM |  | 
36 | GUUUCCACAGGAAGGAACACUCGGAGAAGGGCACAUGAGGAUCACCCAUGUGCGGCUCGUCACGUGCAGGAUAUUCGAUAUAGA |  |  | 0.0072 µM | 0.0175 µM
37 | CAUUCAAGCCAGAAGGAGUACACUACAUGAGGAUCACCCAUGUCUAAUACUAGGAUAUGGGCAUCUGGUAAUGUCUAAGGUGCG | 0.111 µM | 0.128 µM |  | 
38 | AUUAAAACAUAGGAUAUCGAAUUUAUUAUUUAACGAGAAGGAUGAACAUGAGGAUCACCCAUGUGGUAUCAUGG |  |  | 0.149 µM | 0.308 µM
39 | AUUUUGUCAGGAUAUGACUAGAUGCACGAAAGUGCAUCUACUUAGAAGGGACAUGAGGAUCACCCAUGUAUUCC |  |  | 0.0173 µM | 0.0178 µM
40 | ACGUAUCAUGUCAGGAUAUAGCUAGCUACGGCUAGCUAGAAGGGACAUGAGGAUCACCCAUGUCAAAGAUACGU |  |  | 0.014 µM | 0.019 µM
41 | AAUAUAGAGCUGGUCUCAUAAUAAACAUGAGGAUCACCCAUGUAGGAUAUCAGCACGAUAAGUGCUGAGAAGGACAUCCAGCUC |  |  | 0.0214 µM | 0.0471 µM
42 | UUCUUCUGAGGAUAUACAUAGAUUUACAUGAGGAUCACCCAUGUUCCUCUAUGUAUAAAUGUAGAAGGCAGAAGUU |  |  | 0.0169 µM | 0.0912 µM
43 | UCAUACGAUGAGGAUAUCUCCGUUAAAGUAUGUAGAGAAGGCGUUACAUGAGGAUCACCCAUGUUUGUGGGCAG |  |  | 0.304 µM | 0.385 µM
44 | AUAGUGCCGGAGAAGGACGUACCACAUGUUGAUCACCGAUAUAAGGAACGUAGGAUAUUCGACAUGAGGAUCACCCAUGUGGAU | 0.101 µM | 0.0647 µM |  | 
45 | GGAUAGGACAGAGGAUAUACGUGCUAGAGAUAAUAGCAAAAUUUCCUCACAUGAGGAUCACCCAUGUAGAAGGCUGUCCUAUCG |  |  | 0.0195 µM | 0.25 µM
46 | GUUAAGUGAGGAUAUGGUGAGUAGUGCCUGAGCGCUGCUCACCAGAAGGCACAUGAGGAUCACCCAUGUAUAGC |  |  | 0.0157 µM | 0.028 µM
47 | AAUAGUGGCGUAGGAUAUCUGCGUACAUGAGGAUCACCCAUGUCUCCCAGCCGCUGAGCUGGGACAGAGAAGGGCGACCGCAUA | 0.229 µM | 0.0889 µM |  | 
48 | AAAUAAACUAGCAAAAUUUCCUCACAUGAGGAUCACCCAUGUAAGGAUAUCUGUCCUAAAAGGACAGAGAAGGUACGUGCUAGG |  |  | 0.00453 µM | 0.00463 µM
49 | AAGUGUAUAGGAUAUGCGUGGAAAAGGUGUAUUCACUAGCGACAUGAGGAUCACCCAUGUAGAAGGGUAUGUAA |  |  | 0.124 µM | 0.064 µM
50 | GCAUCGCAUGUCAGGAUAUGCUGUACCUUGGUACAGCAGAAGGGACAUGAGGAUCACCCAUGUGCCUAUGAUGC |  |  | 0.0397 µM | 0.353 µM
51 | CACUUGGCAGGAUAUGCAAUUUUAGACAUGAGGAUCACCCAUGUGAUCAUUCCAUAUUAUGCAGAAGGGCCUAAAC |  |  | 0.199 µM | 0.747 µM
52 | GCUGACGAUGUAGGAUAUCAGUAUAAUAAAUACUGAGAAGGACAUGAGGAUCACCCAUGUAAUAAACGUCAGCAGAGGAAACUC |  |  | 0.0162 µM | 0.0226 µM
53 | GCUAUCGGGUGAGGAUAUAUAAUUGUGAUUAAAAUAGAAGGCAUCUCAGAAGACAUGAGGAUCACCCAUGUAGUUAAGAUGGCA | 0.0238 µM | 0.0201 µM |  | 
54 | GUAGCAUACAGAGGAUAUUCAAAACCGCAAAGCGGACAUGAGGAUCACCCAUGUGGCGAAAGCCGGGAGAAGGCUGAAUGCUAC | 0.0187 µM | 0.0161 µM |  | 
55 | AGAUGACAAUGUCAUCUUCAACGGACAUGAGGAUCACCCAUGUAGGAUAUGCUACUCAAAGAGUAGCAGAAGGACAUGUGUCUU |  |  | 0.0231 µM | 0.0852 µM
